Laboratory results: PubChem BioAssay
Calls of active or inactive are those of the source.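 The calls were made as follows, unless noted: active = viability at or below 10% of carrier control in both of two separate runs; inconclusive = viability at or below 10% in only one of the two runs; inactive = the rest.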

Experiments:
[1] = Her2 expression decrease, cell viability multiplex – SKBR3 breast tumor cells, AlphaScreen, ATP viability, primary screen (AID 461;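 active = Her2 level under about 52% in both replicate screens, with viability over 70% of control, limit read from the data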;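 as to Her2 level: lower value means less Her2 protein in the cells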;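 as to viability: percent of carrier control wells set as 100% viability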); conditions: SKBR3 Her2 protein level, 18-24 h, measured here: SKBR3 viability, ATP luminescence, at 10 µM
[2] = target: Receptor tyrosine-protein kinase erbB-2 (Homo sapiens) (UniProt P04626); assay: as above; conditions: 18-24 h, at 10 µM, stronger effect = lower value
[3] = reduced viability of SK-BR-3 breast cancer cells – cell-based, 24 h, human, pilot screen (AID 572); conditions: SK-BR-3 viability, CellTiter-Glo luminescence, at 10 µM, stronger effect = lower value;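 also: compound exposure lasted between 18 and 24 h rather than exactly 24 h; 100% = carrier-treated control wells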
[4] = HUVEC growth inhibition – cell-based, human, primary screen (AID 575;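 active = viability at or below 30% in both replicate assays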;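 also: 100% = median of untreated cell wells with 0.1% DMSO on each plate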); conditions: HUVEC proliferation, CellTiter-Glo luminescence, 72 h; at 10 µM; stronger effect = lower value
Method in brief: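 Test system: primary human umbilical vein endothelial cells. Quantity: 1250 cells/well. Compound: single 10 µM dose, 0.1% DMSO, from 5x medium stock. Timing: 72 h treatment at 37 °C. Detection: ATP-based CellTiter-Glo luminescent read. Benchmarks: vehicle and MePR control wells. Format: 384-well plates coated with collagen.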

[5] = H69AR cell proliferation blockers – human, duplicate replicates, primary screen (AID 580;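 active = viability at or under a set limit in both replicates, limit being median viability minus 3 SD, cut at about 48% in these data, passing the limit was not always enough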;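 also: 100% = mean luminescence of untreated wells and 0% = no signal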); conditions: H69AR lung tumor cells viability, ATP luminescence, 72 h; at 10 µM; stronger effect = lower value
[6] = MRP1 drug-resistance reversers in H69AR cells – cell-based, doxorubicin co-treatment, pilot screen (AID 601;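 active = viability loss from added drug above about 55%, and viability with drug at most 40%, in both replicates, limit read from the data, passing the limit was not always enough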); conditions: CellTiter-Glo, 72 h, at 10 µM; for differential viability (reversal): stronger effect = higher value
[7] = yeast transport mutant growth inhibition pilot in 384-well plates, post-Golgi transport modulator project (AID 636; in the data active = inhibition above about 31%); conditions: absorbance 615 nm, about 18 h, stronger effect = higher value
[8] = growth suppression of yeast trafficking mutant, preliminary HTS, modulators of trafficking downstream of Golgi apparatus project, 1536-format plate, OD 615 nm (AID 637; in the data active = inhibition above about 30%); conditions: yeast transport mutant growth, absorbance 615 nm, 18 h; stronger effect = higher value
[9] = H69AR cells + 2 uM doxorubicin, measured here: viability with 2 uM doxorubicin, stronger effect = lower value
[10] = H69AR cells, compound alone cytotoxicity

Sequence of Receptor tyrosine-protein kinase erbB-2 (Homo sapiens) (P04626 whole entry, looked up): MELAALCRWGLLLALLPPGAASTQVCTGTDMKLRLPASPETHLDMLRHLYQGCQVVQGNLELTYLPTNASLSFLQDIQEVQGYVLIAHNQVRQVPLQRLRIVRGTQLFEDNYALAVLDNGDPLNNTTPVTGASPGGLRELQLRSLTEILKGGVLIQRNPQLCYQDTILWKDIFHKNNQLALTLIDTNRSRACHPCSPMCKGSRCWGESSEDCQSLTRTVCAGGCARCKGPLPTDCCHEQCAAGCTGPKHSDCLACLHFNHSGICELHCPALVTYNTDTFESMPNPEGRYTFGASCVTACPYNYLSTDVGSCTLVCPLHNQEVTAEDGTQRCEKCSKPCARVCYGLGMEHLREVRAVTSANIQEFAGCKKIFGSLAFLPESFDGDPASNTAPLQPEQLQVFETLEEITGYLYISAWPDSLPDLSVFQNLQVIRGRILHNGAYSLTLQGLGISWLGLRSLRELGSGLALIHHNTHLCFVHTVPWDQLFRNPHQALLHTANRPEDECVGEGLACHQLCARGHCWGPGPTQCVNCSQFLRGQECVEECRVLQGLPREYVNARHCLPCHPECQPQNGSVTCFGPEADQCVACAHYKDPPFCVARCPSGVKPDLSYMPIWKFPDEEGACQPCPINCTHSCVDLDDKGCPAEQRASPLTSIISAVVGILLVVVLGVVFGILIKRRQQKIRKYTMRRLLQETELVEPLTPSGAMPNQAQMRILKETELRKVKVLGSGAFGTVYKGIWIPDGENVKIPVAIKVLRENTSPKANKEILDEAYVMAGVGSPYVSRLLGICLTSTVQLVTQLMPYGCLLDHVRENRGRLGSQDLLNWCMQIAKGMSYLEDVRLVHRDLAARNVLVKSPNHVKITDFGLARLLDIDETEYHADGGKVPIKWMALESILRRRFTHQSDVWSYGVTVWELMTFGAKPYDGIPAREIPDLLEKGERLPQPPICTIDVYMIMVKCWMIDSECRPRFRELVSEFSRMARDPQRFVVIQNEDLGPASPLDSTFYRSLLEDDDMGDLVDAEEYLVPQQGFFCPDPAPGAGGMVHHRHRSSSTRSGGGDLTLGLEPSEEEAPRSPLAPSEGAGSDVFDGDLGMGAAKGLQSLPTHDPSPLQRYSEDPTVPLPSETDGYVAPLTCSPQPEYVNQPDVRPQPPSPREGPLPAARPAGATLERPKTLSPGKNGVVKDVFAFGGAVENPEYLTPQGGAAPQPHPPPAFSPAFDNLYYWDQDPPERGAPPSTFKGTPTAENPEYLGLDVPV

| Compound | viability [1] | Her2 level [2] | viability [3] | viability [4] | viability [5] | differential viability (reversal) ([6]; H69AR cells + 2 uM doxorubicin) | viability [6, 9] | viability [6, 10] | inhibition [7] | inhibition [8] |
| --- | --- | --- | --- | --- | --- | --- | --- | --- | --- | --- |
| O=C(O)c1cc(/C=N\O)ccc1OCc1ccccc1 | 114% | 106% (inactive) | 114% (inactive) | 95.9% (inactive) | 103% (inactive) | 11.7% (inactive) | 91.2% | 103% | -5.33% (inactive) | 1.29% (inactive) |
| CCC(Sc1ccc2nnc(-c3ccc(F)cc3)n2n1)C(=O)OC (stereo not given) | 110% | 90% (inactive) | 110% (inactive) | 86.4% (inactive) | 83% (inactive) | 45% (inactive) | 38% | 83% | -7.7% (inactive) | 2.5% (inactive) |
| CCOC(=O)c1sc(N2C(=O)C(O)=C(C(=O)c3ccco3)C2c2ccccc2)nc1C (stereo not given) | 101% | 83.5% (inactive) | 101% (inactive) | 77.4% (inactive) | 84.2% (inactive) | 1.33% (inactive) | 82.9% | 84.2% | -4.93% (inactive) | 0.98% (inactive) |
| CCn1nc(C(=O)OCC(=O)N2CCc3ccccc32)c2ccccc2c1=O | 99.5% | 106% (inactive) | 99.5% (inactive) | 88.2% (inactive) | 96.8% (inactive) | 2.27% (inactive) | 94.6% | 96.8% | 1.41% (inactive) | -11.2% (inactive) |
| COCCn1c(SCC(=O)Nc2nnc(C)s2)nnc1-c1ccncc1 | 110% | 94% (inactive) | 110% (inactive) | 101% (inactive) | 97.9% (inactive) | 11.8% (inactive) | 86.1% | 97.9% | -5.95% (inactive) | 7.83% (inactive) |
| Cc1ccc(C(=O)NC2CC3CCCC(C2)N3C(=O)NC2CCCCC2)cc1 (stereo not given) | 92% | 109% (inactive) | 92% (inactive) | 111% (inactive) | 98.5% (inactive) | 7.93% (inactive) | 90.6% | 98.5% | -5.73% (inactive) | -2.1% (inactive) |
| COc1cccc(CNc2cccc3cccnc23)c1O | 102% | 82.5% (inactive) | 102% (inactive) | 73.5% (inactive) | 78.4% (inactive) | -14.6% (inactive) | 93% | 78.4% | -3.16% (inactive) | -1.97% (inactive) |
| Fc1ccc(Cn2nnc(-c3ccc(CN4CCOCC4)cc3)n2)cc1 | 88% | 122% (inactive) | 88% (inactive) | 108% (inactive) | 103% (inactive) | 6.81% (inactive) | 96.3% | 103% | 84.7% (active) | 43% (active) |
| COc1ccccc1-c1nnc2sc(-c3ccc(N(C)C)cc3)nn12 | 79.5% | 64% (inactive) | 79.5% (inactive) | 34.5% (inactive) | 23.9% (active) | -15.2% (inactive) | 39.1% | 23.9% | -1.05% (inactive) | 1.09% (inactive) |
| Cc1cc2nc(C3CCN(CC4COc5ccccc5O4)CC3)[nH]c2cc1C (stereo not given) | 98.5% | 87.5% (inactive) | 98.5% (inactive) | 3.41% (active) | 77.8% (inactive) | 22.7% (inactive) | 55.2% | 77.8% | -3.03% (inactive) | 2.83% (inactive) |
| Cc1cccc(-c2nnc(SCC#N)n2-c2cccc(Cl)c2)c1 | 90.5% | 83.5% (inactive) | 90.5% (inactive) | 104% (inactive) | 84.6% (inactive) | -3.93% (inactive) | 88.6% | 84.6% | -6% (inactive) | 0% (inactive) |
| CCN(CC)c1ccc(CNc2ccc(Br)cn2)cc1 | 108% | 92.5% (inactive) | 108% (inactive) | 106% (inactive) | 90.7% (inactive) | -14.7% (inactive) | 105% | 90.7% | -0.66% (inactive) | -3.11% (inactive) |
| Clc1ccc(OCc2nc(-c3ccccn3)no2)c(Br)c1 | 82.5% | 92.5% (inactive) | 82.5% (inactive) | 55.6% (inactive) | 102% (inactive) | 3.96% (inactive) | 98.4% | 102% | -0.26% (inactive) | -8.67% (inactive) |
| COc1cc(OC)cc(-n2nnnc2SCC(=O)N2CCCC2)c1 | 87% | 79% (inactive) | 87% (inactive) | 94.9% (inactive) | 87.4% (inactive) | -4.62% (inactive) | 92% | 87.4% | -2.11% (inactive) | 0.36% (inactive) |
| CCc1nnc(NC(=O)c2cccc(C(=O)Nc3nnc(CC)s3)n2)s1 | 53.5% | 72% (inactive) | 53.5% (inactive) | 3.29% (active) | 8.87% (active) | 1.33% (inactive) | 7.54% | 8.87% | 83.5% (active) | 73% (active) |
| CCc1nc2scc(-c3ccccc3)c2c(=O)n1N | 136% | 119% (inactive) | 136% (inactive) | 84% (inactive) | 88.4% (inactive) | -8.11% (inactive) | 96.5% | 88.4% | -1.33% (inactive) | -3.97% (inactive) |
